From ChEMBL document CHEMBL1154391, “Novel thienopyrimidine and thiazolopyrimidine kinase inhibitors with activity against Tie-2 in vitro and in vivo” (Bioorg Med Chem Lett, 2009)
Values after ≈ are worked out from the molar mass of the structure shown. Active and inactive are the calls of the source. The rule behind the calls is not given here.

How the values were obtained:
[1] = (§1) Protein binding in rat plasma; format: ADME, cell-free; conditions: read-out: PPB (converted)
Angiopoietin-1 receptor [2] = target: T1, Angiopoietin-1 receptor (Homo sapiens, UniProt Q02763); assay: Inhibition of Tie-2 phosphorylation by cell based assay
T1 sequence (Q02763 whole entry): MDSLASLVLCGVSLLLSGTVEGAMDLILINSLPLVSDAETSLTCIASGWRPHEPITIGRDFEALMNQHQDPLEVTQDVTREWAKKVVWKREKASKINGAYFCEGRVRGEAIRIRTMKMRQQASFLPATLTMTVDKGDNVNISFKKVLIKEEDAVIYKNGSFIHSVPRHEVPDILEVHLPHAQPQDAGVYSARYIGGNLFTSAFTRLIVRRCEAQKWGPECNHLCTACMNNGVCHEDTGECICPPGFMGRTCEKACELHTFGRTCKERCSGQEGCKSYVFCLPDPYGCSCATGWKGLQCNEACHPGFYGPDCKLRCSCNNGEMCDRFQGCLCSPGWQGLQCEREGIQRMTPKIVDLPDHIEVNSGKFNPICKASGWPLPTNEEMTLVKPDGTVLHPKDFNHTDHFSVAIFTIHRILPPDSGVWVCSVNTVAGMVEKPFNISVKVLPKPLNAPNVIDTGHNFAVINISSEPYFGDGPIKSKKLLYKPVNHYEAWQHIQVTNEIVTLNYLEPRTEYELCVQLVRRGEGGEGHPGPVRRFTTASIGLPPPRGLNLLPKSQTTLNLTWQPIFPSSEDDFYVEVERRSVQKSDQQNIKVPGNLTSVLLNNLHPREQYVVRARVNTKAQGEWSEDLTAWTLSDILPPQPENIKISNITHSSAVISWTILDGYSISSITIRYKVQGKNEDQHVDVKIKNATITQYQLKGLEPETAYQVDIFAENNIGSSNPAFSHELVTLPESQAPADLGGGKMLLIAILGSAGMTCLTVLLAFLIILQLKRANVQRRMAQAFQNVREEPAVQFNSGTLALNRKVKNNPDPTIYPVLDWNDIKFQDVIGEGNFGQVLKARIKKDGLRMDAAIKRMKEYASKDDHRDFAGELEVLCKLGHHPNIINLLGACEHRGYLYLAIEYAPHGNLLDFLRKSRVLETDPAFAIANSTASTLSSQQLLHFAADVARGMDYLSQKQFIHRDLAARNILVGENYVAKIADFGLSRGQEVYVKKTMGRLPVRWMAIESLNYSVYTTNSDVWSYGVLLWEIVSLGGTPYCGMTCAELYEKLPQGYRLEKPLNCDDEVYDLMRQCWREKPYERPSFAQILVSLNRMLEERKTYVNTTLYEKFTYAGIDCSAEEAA

[3] = Cmax in rat at 1 mg/kg, po; format: ADME, organism-based; design: dose 1 mg/kg, route oral; conditions: in vivo
[4] = Bioavailability in rat at 2 mg/kg, iv and 5 mg/kg, po; format: ADME, organism-based; conditions: in vivo
[5] = Half life in rat at 5 mg/kg, po; format: ADME, organism-based; design: dose 5 mg/kg, route oral; conditions: in vivo
[6] = Volume of distribution at steady state in rat at 2 mg/kg, iv and 5 mg/kg, po; format: ADME, organism-based; conditions: in vivo, read-out: Vdss
[7] = Clearance in rat at 2 mg/kg, iv and 5 mg/kg, po; format: ADME, organism-based; conditions: in vivo
Angiopoietin-1 receptor [8] = target: T1, Angiopoietin-1 receptor; assay: Inhibition of Tie-2
[9] = target: Vascular endothelial growth factor receptor 2 (Homo sapiens) (UniProt P35968); assay: Inhibition of FLt
[10] = target: Vascular endothelial growth factor receptor 1 (Homo sapiens) (UniProt P17948); assay: Inhibition of Flt-1
Sequence of Vascular endothelial growth factor receptor 1 (Homo sapiens) (P17948 whole entry, looked up): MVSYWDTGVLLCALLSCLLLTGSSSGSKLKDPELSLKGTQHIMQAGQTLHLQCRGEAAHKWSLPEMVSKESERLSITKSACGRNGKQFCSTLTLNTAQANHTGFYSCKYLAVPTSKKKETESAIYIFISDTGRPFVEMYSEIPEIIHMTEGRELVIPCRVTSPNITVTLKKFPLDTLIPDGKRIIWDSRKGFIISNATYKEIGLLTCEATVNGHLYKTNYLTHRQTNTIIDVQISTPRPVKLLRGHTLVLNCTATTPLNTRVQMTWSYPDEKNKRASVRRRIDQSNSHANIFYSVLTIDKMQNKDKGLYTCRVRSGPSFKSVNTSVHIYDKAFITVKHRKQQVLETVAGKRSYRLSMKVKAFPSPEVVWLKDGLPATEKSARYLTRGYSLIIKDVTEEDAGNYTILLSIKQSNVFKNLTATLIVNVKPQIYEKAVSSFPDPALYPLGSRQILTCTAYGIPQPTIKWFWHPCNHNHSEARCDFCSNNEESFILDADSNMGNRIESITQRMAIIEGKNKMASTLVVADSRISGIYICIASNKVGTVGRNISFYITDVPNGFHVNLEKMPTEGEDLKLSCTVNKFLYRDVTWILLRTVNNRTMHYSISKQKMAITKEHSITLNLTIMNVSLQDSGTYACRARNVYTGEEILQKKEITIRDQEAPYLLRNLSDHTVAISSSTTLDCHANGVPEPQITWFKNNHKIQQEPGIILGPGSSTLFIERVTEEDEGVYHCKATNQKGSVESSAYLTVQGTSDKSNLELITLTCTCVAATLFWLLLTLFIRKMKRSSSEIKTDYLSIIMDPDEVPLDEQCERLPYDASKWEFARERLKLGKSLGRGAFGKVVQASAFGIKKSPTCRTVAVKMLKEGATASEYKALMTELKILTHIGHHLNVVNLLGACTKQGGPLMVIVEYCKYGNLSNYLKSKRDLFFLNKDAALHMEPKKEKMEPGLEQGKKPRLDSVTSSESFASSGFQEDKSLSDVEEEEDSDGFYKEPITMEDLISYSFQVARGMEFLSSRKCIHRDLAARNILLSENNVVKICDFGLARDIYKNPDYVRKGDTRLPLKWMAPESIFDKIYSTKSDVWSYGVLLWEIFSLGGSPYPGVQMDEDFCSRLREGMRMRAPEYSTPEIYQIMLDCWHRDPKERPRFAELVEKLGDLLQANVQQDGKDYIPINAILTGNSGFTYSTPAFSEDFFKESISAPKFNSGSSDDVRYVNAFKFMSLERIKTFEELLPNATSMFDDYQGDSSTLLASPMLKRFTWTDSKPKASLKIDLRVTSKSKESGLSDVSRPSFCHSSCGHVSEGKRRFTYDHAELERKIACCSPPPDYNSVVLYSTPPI

Rattus norvegicus [11] = assay: Hypotensive activity in rat assessed as reversal of angiopoietin-1-induced reduction in blood pressure at 20 mg/kg, iv; format: functional, organism-based; design: dose 20 mg/kg
Method in brief: (§2)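 Male Alderley Park rats anaesthetised with α-chloralose iv, maintained with thiopentone ip. Carotid artery cannulated for blood pressure recording by pressure transducer. Jugular vein cannulated for bolus VEGF or Ang-1 in 0.85% NaCl. Ang-1 was baculovirus/insect-cell expressed, 40–60 µg per batch, adjusted to give a 10–20 mmHg fall. Compound or vehicle given iv (25% w/v hydroxypropyl-β-cyclodextrin, Sorensen phosphate pH 5.5).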

Rattus norvegicus [12] = assay: Hypotensive activity in rat assessed as VEGF-induced reduction in blood pressure at 20 mg/kg, iv; format: functional, organism-based; design: dose 20 mg/kg; method in brief: as §2
[13] = Aqueous solubility at pH 7
Plasma = assay: as §1; format: ADME, cell-free
[14] = Lipophilicity, log D of the compound; conditions: octanol/water

`Nc1ncnc2sc(-c3c(-c4ccccc4)ncn3CC3CCCCC3)nc12` gave a fraction unbound [1] of 0.016.
In the case of `Cn1cnc(-c2cccc(NC(=O)Nc3cc(C(F)(F)F)ccc3F)c2)c1-c1cc2c(N)ncnc2s1`, the IC50 (Angiopoietin-1 receptor [2]) is reported as 70 nM.
`Cc1ccc(Sc2cccc(-c3ncn(C)c3-c3cc4c(N)ncnc4s3)c2)cc1` gave an IC50 (Angiopoietin-1 receptor [2]) of 1400 nM.
`Cc1cc(NC(=O)Nc2cccc(-c3ncn(C)c3-c3cc4c(N)ncnc4s3)c2)on1` gave an IC50 (Angiopoietin-1 receptor [2]) of 340 nM and a Cmax [3] of 9 nM.
`Cn1cnc(-c2ccccc2)c1-c1cc2c(N)ncnc2s1` showed a fraction unbound [1] of 0.045, an IC50 (Angiopoietin-1 receptor [2]) of 1800 nM and a bioavailability [4] greater than 100%. It also gave a half-life [5] of 1.8 h, a Vd [6] of 1.4 L/kg and a clearance [7] of 39 mL/min/kg. It also gave an IC50 (Angiopoietin-1 receptor [8]) of 34000 nM, an IC50 [9] of 22000 nM and an IC50 [10] of 10000 nM.
In the case of `Nc1ncnc2sc(-c3c(-c4ccccc4)ncn3Cc3ccccc3N3CCOCC3)nc12`, the fraction unbound [1] is reported as 0.058, the IC50 (Angiopoietin-1 receptor [2]) is reported as 440 nM and the Activity (Rattus norvegicus [11]) is reported as “Active”. The Activity (Rattus norvegicus [12]) was “inactive”.
`CCn1cnc(-c2ccccc2)c1-c1nc2c(N)ncnc2s1` gave a solubility [13] of 171 µM (≈ 55.1 µg/mL) and an IC50 (Angiopoietin-1 receptor [2]) of 3000 nM.
`CC(C)Cn1cnc(-c2ccccc2)c1-c1nc2c(N)ncnc2s1` gave a fraction unbound [1] of 0.059, a solubility [13] of 70 µM (≈ 24.5 µg/mL) and an IC50 (Angiopoietin-1 receptor [2]) of 490 nM.
With `Cn1cnc(-c2cccc(NC(=O)Nc3ccccc3)c2)c1-c1cc2c(N)ncnc2s1` the IC50 (Angiopoietin-1 receptor [2]) was 1400 nM.
Work on `Nc1ncnc2sc(-c3c(-c4ccccc4)ncn3C[C@H]3CCCO3)nc12` yielded a fraction unbound [1] of 0.2 and an IC50 (Angiopoietin-1 receptor [2]) of 370 nM.
Compound `Cn1cnc(-c2ccccc2)c1-c1nc2c(N)ncnc2s1` has a fraction unbound [1] of 0.052, a PPB (Plasma) of 94.6% and a solubility [13] of 160 µM (≈ 49.3 µg/mL). The bioavailability [4] was greater than 100%, the half-life [5] was 1.6 h and the Vd [6] was 1.2 L/kg. The clearance [7] was 30.1 mL/min/kg, the IC50 (Angiopoietin-1 receptor [8]) was 20000 nM and the logD [14] was 2.7.
